In PMC3982714 (International Journal of Oncology, 2012):
Read-outs that look alike come from different tables or passages of the source. Blank lines part the entries; values can stand above or below the molecule they belong to.

How the values were obtained:
[1] = Pharmacokinetics, HPLC analysis of plasma; type: in vivo, Fisher 344 rats
[2] = cited from earlier work
NF-κB subunit p65 [3] = assay: Western blot of p65 in nuclear extracts of HCT116 cells; type: cell-based, human
In short: (§1)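 HCT116 cells grown in RPMI-1640. Cytoplasmic and nuclear fractions prepared by lysis, with NP-40 added at a later step; supernatant taken as cytoplasm. Nuclei washed, then resuspended in extraction buffer and pelleted. Standard western blot. Probes: rabbit anti-phospho-p65 (Ser276) for p65; mouse anti-β-catenin for β-catenin.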

β-catenin [4] = assay: Western blot of β-catenin in nuclear extracts of HCT116 cells; type: cell-based, human
In short: as §1

NF-κB subunit p65 [5] = assay: Immunofluorescent staining of phospho-p65 in colon sections of AOM rats; type: in vivo, rat; settings: AOM study, 40 weeks
In short: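 Colons from rats killed at week 40 were formalin-fixed and paraffin-embedded; 4 μm sections cut. Antigen retrieval by microwaving 15 min in 0.01 mol/l citrate, pH 6.0. Blocked with 5% donkey serum 30 min. Rabbit anti-phospho-p65 (Ser276) with mouse anti-β-catenin, or control IgG, applied overnight at 4°C. Fluorescent donkey secondaries 1 h at room temperature. Viewed by fluorescence microscopy.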

[6] = tested on: AOM-induced colonic ACF and tumors; type: in vivo, Fisher 344 rats; settings: for Weight: average ± SE
In short: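 Male Fisher 344 rats, 3–4 weeks old, about 90 g, acclimated 1 week. AOM 15 mg/kg or saline given s.c. once weekly for 2 weeks. […] Rats weighed weekly. Week-20 colons formalin-fixed 24 h, stained with 0.2% methylene blue 3–5 min; ACF counted microscopically. Week-40 tumors counted; long and short diameters measured. Mean ± SEM, ANOVA.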

[7] = type: in vivo, Fisher 344 rats; settings: 7 days
In short: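 Male Fisher 344 rats, 8–9 weeks old, 7 per group. […] Killed by CO2 1 h after the last dose. Stomach, small intestine and colon inspected for ulcers under magnification, then formalin-fixed for histology. Heart, liver, lung and kidney collected for toxicity analysis.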

PGE2 = PGE2 in culture media of LPS-stimulated macrophages by ELISA; type: cell-based, mouse; settings: RAW 264.7 macrophages, 130 μM for 12 h, then LPS 100 ng/ml overnight
In short: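 RAW 264.7 mouse macrophages grown in DMEM. 1.5×10⁶ cells pre-incubated 12 h with test compound at 130 μM, then stimulated with LPS 100 ng/ml overnight. PGE2 in culture media measured by ELISA. Mean ± SEM, ANOVA.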

β-catenin [8] = assay: Immunofluorescent staining of β-catenin in colon sections of AOM rats; type: in vivo, rat; settings: AOM study, 40 weeks
[9] = 20 weeks, saline, diet IBU 500 ppm or p-IBU 900 ppm
[10] = 40 weeks, saline, diet IBU 500 ppm or p-IBU 900 ppm

plasma level of metabolite ([1]; 20 weeks (first value)): 4000 nM | plasma level of metabolite ([1]; 40 weeks): undetectable
SMILES: CC(C(=O)O)c1ccc(C(O)C(C)C)cc1 (stereo not drawn) [1-OH-ibuprofen]

plasma level of metabolite ([1]; group fed a diet of ibuprofen): 99000 nM | plasma level of metabolite ([1]; group fed a diet of p-ibuprofen): 102000 nM
SMILES: CC(C(=O)O)c1ccc(CC(C)(C)O)cc1 (stereo not drawn) [2-OH-ibuprofen]

plasma level of metabolite ([1]; 20 weeks (first value)): 3000 nM | plasma level of metabolite ([1]; 40 weeks): 3000 nM
SMILES: CC(Cc1ccc(C(C)C(=O)O)cc1)C(=O)O (stereo not drawn) [carboxy-ibuprofen]

More lines, now with the values behind:

SMILES: CC(C)Cc1ccc(C(C)C(=O)OCCN(C)C)cc1.Cl (stereo not drawn) [ibuprofen-O(CH2)2N(CH3)2HCl]
GI toxic side effects compared to the parent molecule [2]: decreased

SMILES: CC(C)Cc1ccc(C(C)C(=O)NCC(=O)O)cc1 (stereo not drawn) [ibuprofen-NHCH2COOH]
GI toxic side effects compared to the parent molecule [2]: decreased

SMILES: CC(C)Cc1ccc(C(C)C(=O)O)cc1 (stereo not drawn) [ibuprofen, Ibuprofen]
nuclear translocation of the NF-κB subunit p65 (NF-κB activation) (NF-κB subunit p65 [3]): inhibitory effect was not observed | β-catenin levels in nuclear extracts compared to vehicle-treated control (β-catenin [4]): markedly decreased | effect on phosphorylation of p65 (NF-κB activation) (NF-κB subunit p65 [5]): not ibuprofen inhibited | Weight ([6]; 20 weeks, AOM, diet IBU 500 ppm or p-IBU 900 ppm): 406±118.91 | ACFs (ACF multiplicity) [6, 9]: 0 | Tumors [6, 9]: 0 | Weight [6, 9]: 416±6.11 | Weight ([6]; 40 weeks, AOM, diet IBU 500 ppm or p-IBU 900 ppm): 432±8.84 | ACFs [6, 10]: 0 | Tumors (tumor multiplicity) [6, 10]: 0 | Weight [6, 10]: 431±15.43 | reduction of the multiplicity of ACF compared with vehicle ([6]; week 20, AOM rats, diet ibuprofen 500 ppm or p-ibuprofen 900 ppm): 37.9% | reduction of the multiplicity of colon tumors compared with vehicle ([6]; week 40, AOM rats, diet ibuprofen 500 ppm or p-ibuprofen 900 ppm): 56.6% | rats with stomach ulceration ([7]; ibuprofen 670 mg/kg by gavage, 7 rats): 85.7% | ulceration in stomach or intestine ([7]; low dose by gavage): did not lead to ulceration | suppression of PGE2 production compared to LPS-treated control (PGE2): 84.1% | effect on AOM-induced β-catenin cytoplasmic accumulation and nuclear translocation (β-catenin [8]): reduced

SMILES: CC(C)Cc1ccc(C(C)C(=O)O[C@@H]2O[C@H](C(=O)O)[C@@H](O)[C@H](O)[C@H]2O)cc1 (stereo partly drawn) [ibuprofen-glucuronide]
plasma level of metabolite ([1]; 20 weeks (first value)): 1000 nM | plasma level of metabolite ([1]; 40 weeks): 1000 nM
